Results from ChEMBL document CHEMBL1141826, “From a phagostimulant natural product to semisynthetic antifeedants against Spodoptera littoralis larvae: chemical transformations of the neoclerodane diterpenoid scutegalin B” (J Nat Prod, 1999).

Key:
Spodoptera littoralis [1] = assay: Antifeedant activity against sixth stadium larvae of Spodoptera littoralis assessed as antifeedant index at 100 ppm after 16 hrs; assay type: functional
In short: (§1)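 Choice test: sixth-stadium larvae were starved 4 h and each placed in a Petri dish with two sucrose-treated glass-fiber disks (100 μL 0.05 M, 2.1 cm), one a control and one carrying compound at 100 ppm. Disks were reweighed, and index = [(C−T)/(C+T)]×100 from weights eaten. Negative values mean phagostimulation. 10 replications; Wilcoxon signed-ranks test, P<0.05.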

Spodoptera littoralis [2] = assay: Antifeedant activity against sixth stadium larvae of Spodoptera littoralis after 16 hrs; assay type: functional, organism-based
In short: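 No-choice feeding test: glass-fiber disks (2.1 cm) made palatable with 100 μL 0.05 M sucrose, then treated with 100 μL of test solution at 1, 10, 100 or 1000 ppm and offered to S. littoralis larvae. Ended at 16 h, when 50% of control disks were consumed. Disks were reweighed, and EC50 for 50% reduction in feeding was estimated relative to the sucrose control. 10 replications per concentration.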

Spodoptera littoralis [3] = assay: Phagostimulant activity against sixth stadium larvae of Spodoptera littoralis assessed as antifeedant index at 100 ppm after 16 hrs; assay type: functional; in short: as §1

Compound	Activity (Spodoptera littoralis [1])	EC50 (Spodoptera littoralis [2])	Activity (Spodoptera littoralis [3])
C/C=C(\C)C(=O)O[C@H]1O[C@@H]2C[C@@H]3[C@@](C)(CC[C@H]4CCOC4=O)[C@H](C)[C@@H](O)[C@H](OC(C)=O)[C@]13[C@@]1(CO1)C2	29.3%	> 1000 ppm	–
C/C=C(\C)C(=O)O[C@H]1O[C@@H]2C[C@@H]3[C@@](C)(CC[C@@H](CCOC(C)=O)COC(C)=O)[C@H](C)[C@@H](OC(C)=O)[C@H](OC(C)=O)[C@]13[C@@]1(CO1)C2	–	–	-0.4%
CC(=O)OC1O[C@@H]2C[C@@H]3[C@@](C)([C@@H]4C[C@H]5C=CO[C@H]5O4)[C@H](C)C[C@H](OC(C)=O)[C@]13[C@@]1(CO1)C2 (some centres not stated) [JODRELLIN A]	92%	–	–
CC(=O)OCC[C@H](CC[C@@]1(C)[C@H](C)[C@@H](OC(C)=O)[C@H](OC(C)=O)[C@]23C(=O)O[C@H](C[C@H]12)C[C@]31CO1)COC(C)=O	–	–	-27.4%
CC(=O)O[C@@H]1[C@@H](C)[C@](C)(CC[C@H]2CCOC2=O)[C@H]2C[C@@H]3C[C@]4(CO4)[C@]2([C@@H](O)O3)[C@H]1O	67%	51 ppm	–
CC(=O)O[C@@H]1C[C@@H]2[C@@](C)(CC[C@H]3CCOC3=O)[C@H](C)[C@@H](OC(C)=O)[C@H](OC(C)=O)[C@@]2(C=O)[C@@]2(CO2)C1	17.2%	–	–
CC(=O)O[C@H]1C[C@@H](C)[C@](C)([C@@H]2C[C@H]3C=CO[C@H]3O2)[C@H]2C[C@@H]3C[C@]4(CO4)[C@]12C(OC(=O)C(C)C)O3 (some centres not stated) [JODRELLIN B]	100%	–	–
CC(=O)OCC[C@H](CC[C@@]1(C)[C@H](C)[C@@H](OC(C)=O)[C@H](OC(C)=O)[C@]23[C@@H]1C[C@H](C[C@]21CO1)O[C@@H]3O)COC(C)=O	–	–	-38.8%
CC(=O)O[C@@H]1[C@@H](C)[C@](C)(CC[C@H]2CCOC2=O)[C@H]2C[C@@H]3C[C@]4(CO4)[C@]2([C@@H](O)O3)[C@H]1OC(C)=O	34%	> 1000 ppm	–
C/C=C(\C)C(=O)O[C@H]1C[C@H](C)[C@](C)([C@@H](O)CC2=CC(=O)OC2)[C@H]2CCC[C@]3(CO3)[C@]12COC(C)=O [SCUTALPIN C]	96.8%	< 1 ppm	–
CO[C@H]1O[C@@H]2C[C@@H]3[C@@](C)(CC[C@H]4CCOC4=O)[C@H](C)[C@@H](OC(C)=O)[C@H](OC(C)=O)[C@]13[C@@]1(CO1)C2	–	–	-29.5%
C/C=C(\C)C(=O)O[C@H]1O[C@@H]2C[C@@H]3[C@@](C)(CC[C@H](CO)CCO)[C@H](C)[C@@H](OC(C)=O)[C@H](OC(C)=O)[C@]13[C@@]1(CO1)C2	18.8%	–	–
CC(=O)O[C@@H]1[C@@H](C)[C@](C)(CC[C@H]2CCOC2=O)[C@H]2C[C@@H]3C[C@]4(CO4)[C@]2([C@@H](OC(=O)C(C)C)O3)[C@H]1O	37.5%	> 1000 ppm	–
C/C=C(\C)C(=O)O[C@H]1O[C@@H]2C[C@@H]3[C@@](C)(CC[C@H]4CCO[C@H]4O)[C@H](C)[C@@H](O)[C@H](OC(C)=O)[C@]13[C@@]1(CO1)C2 [SCUTEGALIN B]	–	870 ppm	-27%
CC(=O)O[C@@H]1[C@@H](C)[C@](C)(CC[C@H]2CCOC2=O)[C@H]2C[C@@H](OC(=O)C(C)C)C[C@]3(CO3)[C@]2(C=O)[C@H]1OC(C)=O	–	–	-10%
C/C=C(\C)C(=O)O[C@H]1O[C@@H]2C[C@@H]3[C@@](C)(CC[C@H]4CCOC4=O)[C@H](C)C(=O)[C@H](OC(C)=O)[C@]13[C@@]1(CO1)C2	36.5%	350 ppm	–
CC(=O)O[C@H]1C(=O)[C@@H](C)[C@](C)(CC[C@H]2CCOC2=O)[C@H]2C[C@@H]3C[C@]4(CO4)[C@@]21C(=O)O3	44.1%	> 1000 ppm	–
C/C=C(\C)C(=O)O[C@H]1O[C@@H]2C[C@@H]3[C@@](C)(CC[C@H]4CCOC4=O)[C@H](C)[C@@H](OC(C)=O)[C@H](O)[C@]13[C@@]1(CO1)C2	18.6%	> 1000 ppm	–
